Screening results (PubChem BioAssay)
The list is not random: actives were taken first. Their share in the collection is about 2.5%.
TCR-CD3 inh – inhibitors of human TCR-CD3 interaction, primary screen, biochemical, fluorescence, TAMRA-labeled TCR probe. inhibition, % at 9.4 µM. AID 651800, 2012. actives 0.37% (n = 360,000). T-cell receptor (TCR); in the data active = inhibition above about 19%;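 note: recombinant mutant TCR 2C K166C tagged with TAMRA read by polarization; 0% = receptor in buffer alone and 100% = receptor with positive control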
PRMT1 inh – PRMT1 methyltransferase inhibitors, primary screen, biochemical, fluorescence polarization. recombinant PRMT1, activity-based probe fluorescence polarization. actives 1.3% (n = 370,000). inhibition, % at 2.79 µM. Protein arginine N-methyltransferase 1 (Homo sapiens), Q99873;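 active = inhibition above about 21% made by adding two undisclosed values, limit read from the data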
SIAE inh – human SIAE inhibitors, primary screen, biochemical, fluorescence polarization, FP-Rh probe, 1536-well HTS. actives 0.69% (n = 370,000). AID 1053197, 2014. SIAE FP-Rh probe binding. Sialate O-acetylesterase (Homo sapiens), Q9HAT2. inhibition, % at 9.66 µM;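 active = inhibition above a cutoff: mean of compounds within the control limits plus 3 SD of those, cut at about 17% in these data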;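 note: 0% = plate median of compound wells and 100% = probe without SIAE protein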
Target sequence (Q9HAT2 whole entry, looked up): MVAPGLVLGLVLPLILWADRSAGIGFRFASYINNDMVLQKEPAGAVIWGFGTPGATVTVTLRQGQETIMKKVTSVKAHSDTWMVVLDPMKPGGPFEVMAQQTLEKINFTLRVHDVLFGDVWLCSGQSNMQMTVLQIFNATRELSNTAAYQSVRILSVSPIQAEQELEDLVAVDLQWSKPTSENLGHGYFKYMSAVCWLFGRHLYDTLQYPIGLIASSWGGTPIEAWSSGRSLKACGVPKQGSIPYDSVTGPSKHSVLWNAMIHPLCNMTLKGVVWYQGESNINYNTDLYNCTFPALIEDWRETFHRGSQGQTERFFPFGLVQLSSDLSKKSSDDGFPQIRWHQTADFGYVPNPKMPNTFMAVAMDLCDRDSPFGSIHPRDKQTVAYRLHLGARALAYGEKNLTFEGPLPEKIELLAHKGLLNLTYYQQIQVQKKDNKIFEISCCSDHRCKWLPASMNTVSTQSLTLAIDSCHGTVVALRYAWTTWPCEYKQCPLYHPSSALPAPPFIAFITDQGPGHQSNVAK
mABHD4 FP – ABHD4 inhibitors, primary screen, biochemical, fluorescence polarization, mouse; actives 0.54% (n = 370,000); purified mABHD4, FP-Rh probe fluorescence polarization; (Lyso)-N-acylphosphatidylethanolamine lipase (Mus musculus), Q8VD66; inhibition, % at 8.92 µM;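 active = inhibition exceeding the mean over every tested compound plus 3 SD, cut at about 30% in these data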;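 note: 0% = plate median of compound wells and 100% = S159A mutant with DMSO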
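Test system: mABHD4 protein; Read-out basis: % inhibition; Incubation: 45 min + 60 min at 25 °C; Repeats: single replicate; Technique: fluorescence polarization with parallel and perpendicular emission, 525/598 nm; Compound: 8.92 µM, single dose; Benchmarks: full inhibition S159A mutant plus DMSO, zero as sample-well median.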
HTRA1 inh – HTRA1 serine protease inhibitors, primary screen, biochemical, fluorescence polarization, HTS. recombinant HTRA1, FP-rhodamine activity-based probe. actives 0.5% (n = 340,000). Q92743. inhibition, % at 5.96 µM. AID 504803, 2011; in the data active = inhibition above about 36%;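 note: 0% = enzyme with DMSO and 100% = wells lacking enzyme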
mABHD4 conf – ABHD4 inhibitors, retest, confirmation, biochemical, fluorescence polarization, mouse; shares compounds with mABHD4 FP; purified mABHD4, FP-Rh probe fluorescence polarization; inhibition, % at 8.92 µM; actives 55% (n = 1,800); AID 720658, 2013;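 active = mean inhibition across replicates above the hit cutoff set in the primary screen, cut at about 30% in these data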;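 note: 0% = wild-type ABHD4 with DMSO and 100% = catalytically dead S159A mutant with DMSO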
Starred values were filed as active, the others as inactive; ! = repeats disagree.

How did O=C(NC1CCCCN(Cc2ccc(Cl)cc2)C1=O)c1ccccc1 (centres undefined) do in these assays?
PRMT1 inh: 4.9; SIAE inh: -7.6; mABHD4 FP: -12.4

Results for Cc1cccc(N2C(=O)SC(N(C)c3ccccc3)C2=O)c1 (centres undefined) ?
TCR-CD3 inh: -4.9; PRMT1 inh: -0.8; SIAE inh: -1.1; mABHD4 FP: 64.3*; HTRA1 inh: -12.1; mABHD4 conf: -8.9

How did COc1cccc(CN2CCNC(=O)C2CC(=O)NCc2cn3cccc(C)c3n2)c1OC (centres undefined) do in these assays?
TCR-CD3 inh: 6.4; PRMT1 inh: -1.8; SIAE inh: 0.1; mABHD4 FP: -0.7; HTRA1 inh: 0.5

What do the screens show for `Oc1ccc(NC(=S)Nc2ccc(F)cc2)cc1`?
TCR-CD3 inh: 8.1; PRMT1 inh: 1.2; SIAE inh: 5.0; mABHD4 FP: 33.3*; HTRA1 inh: 15.7; mABHD4 conf: 2.7

What do the screens show for `Oc1ccc2ccccc2c1N=Nc1ccccn1`?
TCR-CD3 inh: 1.1; PRMT1 inh: 3.0; SIAE inh: 1.8; mABHD4 FP: 49.9*; HTRA1 inh: 14.1; mABHD4 conf: 53.2*

Results for NC(=Nc1ccc(N)cc1)C(N)=Nc1ccc(N)cc1 ?
TCR-CD3 inh: -5.5; PRMT1 inh: 6.5; SIAE inh: 8.9; mABHD4 FP: 31.0*; HTRA1 inh: 13.4; mABHD4 conf: -3.0

Results for CN1CCCC1CCSc1ncccc1-c1nc2ccccc2[nH]1 (centres undefined) ?
PRMT1 inh: 0.6; SIAE inh: -1.6; mABHD4 FP: 4.8

What do the screens show for `COc1ccc(-c2c(C(=O)c3ccc(Br)cc3)[nH]c(N)c2C(=O)NCCc2c[nH]c3ccccc23)cc1OC`?
TCR-CD3 inh: 2.9; PRMT1 inh: 0.9; SIAE inh: 8.3; mABHD4 FP: 33.1*; mABHD4 conf: 24.3

How did COCCCNC(=O)C[C@H]1C[C@@]2(C(=O)OC)C(=C[C@H](C(C)(C)C)O[C@@H]2C)N(CCC2=CCCCC2)C1=O do in these assays?
TCR-CD3 inh: 0.5; PRMT1 inh: -3.1; SIAE inh: 5.3; mABHD4 FP: -4.8

How did Fc1ccccc1-c1n[nH]c(=S)n1N=Cc1ccc(-c2ccccc2)cc1 do in these assays?
PRMT1 inh: 1.6; SIAE inh: 6.1; mABHD4 FP: -1.2

How did CC(=O)N1N=C(c2cccc(O)c2)CC1c1cccs1 (centres undefined) do in these assays?
TCR-CD3 inh: 6.4; PRMT1 inh: -1.9; SIAE inh: 1.6; mABHD4 FP: 35.6*; HTRA1 inh: 0.4; mABHD4 conf: -4.1

What do the screens show for `COC(=O)c1ccc(C2N=C(c3cccs3)CC(c3ccccc3O)N2)cc1` (centres undefined)?
TCR-CD3 inh: -1.7; PRMT1 inh: 6.9; SIAE inh: 3.3; mABHD4 FP: 36.2*; HTRA1 inh: -14.8; mABHD4 conf: -9.4

Results for O=C(NN=Cc1cccc(O)c1O)c1ccccc1 ?
TCR-CD3 inh: 2.6; PRMT1 inh: 7.4; SIAE inh: 7.7; mABHD4 FP: 38.7*; mABHD4 conf: 6.7

What do the screens show for `Oc1ccc2ccccc2c1C=NNc1ccccn1`?
TCR-CD3 inh: 0.9; PRMT1 inh: 4.2; SIAE inh: 7.0; mABHD4 FP: 35.5*; HTRA1 inh: 10.7; mABHD4 conf: 29.1

Results for COc1ccc(N2C(=O)CS/C2=C\[N+](=O)[O-])cc1 ?
TCR-CD3 inh: -7.7; PRMT1 inh: 3.3; SIAE inh: 8.2; mABHD4 FP: 30.2*; HTRA1 inh: 5.5; mABHD4 conf: 2.7

Results for Cc1ccc(S(=O)(=O)Nc2nc3ccc(S(C)(=O)=O)cc3s2)cc1 ?
TCR-CD3 inh: 0.7; PRMT1 inh: 5.6; SIAE inh: -4.9; mABHD4 FP: 0.6; HTRA1 inh: 0.3

Results for CCN(C(=O)c1ccc(S(C)(=O)=O)cc1)C12CC3CC(CC(C3)C1)C2 ?
TCR-CD3 inh: 4.3; PRMT1 inh: -2.6; SIAE inh: -3.0; mABHD4 FP: 93.0*; HTRA1 inh: 0.7; mABHD4 conf: -37.3

How did COCc1cn(-c2cccc(-c3noc4c3C(=O)N(CC(=O)N3CCOCC3)CC4)c2)nn1 do in these assays?
PRMT1 inh: -0.2; SIAE inh: 0.3; mABHD4 FP: 32.2*; mABHD4 conf: 4.9

What do the screens show for `COc1ccc(C(=O)N(C)[C@H]2C[C@H]3c4[nH]c5cccc(-c6ccccc6)c5c4CCN3C[C@H]2[C@H](C)O)cc1`?
PRMT1 inh: 4.6; SIAE inh: -0.9; mABHD4 FP: -0.8

Results for CCN1C(=O)c2cccc3c(N)ccc(c23)C1=O ?
TCR-CD3 inh: 12.5; PRMT1 inh: 171.7*; SIAE inh: 8.7; mABHD4 FP: 33.3*; HTRA1 inh: 24.4; mABHD4 conf: 58.0*

Results for Cc1cc(C(=O)O)ccc1-c1ccc(/C=C2\NC(=O)N(Cc3ccc(F)cc3)C2=O)o1 ?
TCR-CD3 inh: 4.7; PRMT1 inh: 5.3; SIAE inh: 3.7; mABHD4 FP: 29.9*; HTRA1 inh: 1.9; mABHD4 conf: 78.1*

What do the screens show for `Clc1ccc(/C=N/c2c(-c3ccco3)nc3ccccn23)cc1`?
TCR-CD3 inh: 4.0; PRMT1 inh: 14.4; SIAE inh: 11.6; mABHD4 FP: 40.9*; HTRA1 inh: 34.4; mABHD4 conf: 11.9

How did Cc1[nH]c2c(ccc3ccccc32)c1C1C(CCN)C1(C)C (centres undefined) do in these assays?
TCR-CD3 inh: -9.0; PRMT1 inh: 0.7; SIAE inh: 4.5; mABHD4 FP: 30.4*; HTRA1 inh: 23.5; mABHD4 conf: 47.0*

How did C#CCNC(=O)C[C@H]1C(=O)N(CCCOC)C2=CCCCC[C@]21C(=O)OC do in these assays?
PRMT1 inh: -3.4; SIAE inh: 4.5; mABHD4 FP: 2.4

Results for CC(C)C[C@@H](CO)N1Cc2nnn(Cc3ccccc3)c2-c2ccccc2S1(=O)=O ?
PRMT1 inh: -0.3; SIAE inh: -4.0; mABHD4 FP: 4.6

What do the screens show for `CNCc1ccccc1Sc1cc(O)ccc1O`?
TCR-CD3 inh: 3.3; PRMT1 inh: 58.5*; SIAE inh: 16.9; mABHD4 FP: 49.9*; HTRA1 inh: 36.1; mABHD4 conf: 62.9*

What do the screens show for `CCOC(=O)c1cccc(NC(=O)CN(C)S(=O)(=O)c2ccc(F)cc2)c1`?
PRMT1 inh: -2.0; SIAE inh: 1.1; mABHD4 FP: -0.6

How did Oc1ccc2[nH]cc(-c3cccs3)c2c1-c1ccccc1 do in these assays?
PRMT1 inh: 5.1; SIAE inh: 1.8; mABHD4 FP: 27.2

Results for O=C(NNC(=O)c1cc2ccccc2cc1O)Nc1ccccc1F ?
TCR-CD3 inh: 13.4; PRMT1 inh: 3.0; SIAE inh: 5.0; mABHD4 FP: 17.6; HTRA1 inh: 21.9
